Results: ChEMBL document CHEMBL1759890, “3,5-Disubstituted-indole-7-carboxamides: the discovery of a novel series of potent, selective inhibitors of IKK-β” (Bioorg Med Chem Lett, 2011)
In brackets after ≈: the same amount, converted by molar mass.

Legend:
[1] = target: T1, Inhibitor of nuclear factor kappa-B kinase subunit beta (Homo sapiens, UniProt O14920); test: Inhibition of IKK-beta
T1 sequence (O14920 whole entry): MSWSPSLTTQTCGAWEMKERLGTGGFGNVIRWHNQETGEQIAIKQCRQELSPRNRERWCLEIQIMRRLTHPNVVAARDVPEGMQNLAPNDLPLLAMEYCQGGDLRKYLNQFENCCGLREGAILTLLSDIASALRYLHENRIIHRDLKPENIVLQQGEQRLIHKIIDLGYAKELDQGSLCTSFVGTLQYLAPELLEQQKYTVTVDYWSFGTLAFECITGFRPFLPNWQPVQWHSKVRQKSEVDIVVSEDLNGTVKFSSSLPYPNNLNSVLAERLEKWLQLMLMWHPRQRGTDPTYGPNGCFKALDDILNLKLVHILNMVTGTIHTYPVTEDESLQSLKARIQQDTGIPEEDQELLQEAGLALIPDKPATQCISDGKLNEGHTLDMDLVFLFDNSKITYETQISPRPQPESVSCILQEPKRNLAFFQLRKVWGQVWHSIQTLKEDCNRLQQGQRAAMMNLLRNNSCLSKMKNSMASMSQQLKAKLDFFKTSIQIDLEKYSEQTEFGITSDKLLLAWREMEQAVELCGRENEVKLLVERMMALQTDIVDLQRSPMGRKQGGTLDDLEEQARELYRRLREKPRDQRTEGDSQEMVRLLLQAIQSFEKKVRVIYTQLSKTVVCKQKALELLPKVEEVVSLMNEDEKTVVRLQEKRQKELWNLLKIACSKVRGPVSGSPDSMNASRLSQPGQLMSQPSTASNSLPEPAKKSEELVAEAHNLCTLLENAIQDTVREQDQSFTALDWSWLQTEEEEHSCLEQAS

[2] = target: T2, Inhibitor of nuclear factor kappa-B kinase subunit alpha (Homo sapiens, UniProt O15111); test: Inhibition of IKK-alpha
T2 sequence (O15111 whole entry): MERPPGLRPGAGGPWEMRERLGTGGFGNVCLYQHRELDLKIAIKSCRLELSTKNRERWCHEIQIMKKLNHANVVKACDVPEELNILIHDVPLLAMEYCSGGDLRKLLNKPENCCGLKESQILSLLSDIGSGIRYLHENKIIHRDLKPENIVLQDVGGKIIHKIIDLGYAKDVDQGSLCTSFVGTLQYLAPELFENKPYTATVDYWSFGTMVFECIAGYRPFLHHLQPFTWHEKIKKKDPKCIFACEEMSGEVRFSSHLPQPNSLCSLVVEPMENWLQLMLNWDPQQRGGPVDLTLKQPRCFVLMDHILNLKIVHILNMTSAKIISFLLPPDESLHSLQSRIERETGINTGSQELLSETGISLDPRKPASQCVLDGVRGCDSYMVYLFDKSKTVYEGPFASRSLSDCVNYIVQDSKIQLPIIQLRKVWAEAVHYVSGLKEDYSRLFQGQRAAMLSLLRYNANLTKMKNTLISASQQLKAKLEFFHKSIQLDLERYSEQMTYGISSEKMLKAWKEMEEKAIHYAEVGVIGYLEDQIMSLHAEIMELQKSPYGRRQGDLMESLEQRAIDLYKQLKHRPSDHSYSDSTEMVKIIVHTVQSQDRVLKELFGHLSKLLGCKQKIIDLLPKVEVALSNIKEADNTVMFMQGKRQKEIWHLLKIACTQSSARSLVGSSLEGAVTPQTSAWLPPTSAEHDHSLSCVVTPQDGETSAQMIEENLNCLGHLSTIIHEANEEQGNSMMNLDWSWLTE
Outline: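 Done the same way as the IKK-β TR-FRET assay but with 6-His-tagged full-length IKK-α. Buffer is 50 mM HEPES, 10 mM MgCl₂, 1 mM CHAPS pH 7.4, 1 mM DTT, 0.01% w/v BSA. GST-IκBα substrate 25 nM final, ATP 1 μM final, DMSO below 5% final. Error about ±0.3 log units.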

PBMC = test: Antiinflammatory activity in human PBMC assessed as inhibition of LPS-induced TNF-alpha production; type: functional, cell-based
Outline: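 Human peripheral blood mononuclear cells stimulated with LPS. Read-out is inhibition of TNF-α production, reported as pIC50.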

[3] = target: Macrophage colony-stimulating factor 1 receptor (Homo sapiens, UniProt P07333); test: Inhibition of c-FMS
Sequence of Macrophage colony-stimulating factor 1 receptor (P07333 whole entry): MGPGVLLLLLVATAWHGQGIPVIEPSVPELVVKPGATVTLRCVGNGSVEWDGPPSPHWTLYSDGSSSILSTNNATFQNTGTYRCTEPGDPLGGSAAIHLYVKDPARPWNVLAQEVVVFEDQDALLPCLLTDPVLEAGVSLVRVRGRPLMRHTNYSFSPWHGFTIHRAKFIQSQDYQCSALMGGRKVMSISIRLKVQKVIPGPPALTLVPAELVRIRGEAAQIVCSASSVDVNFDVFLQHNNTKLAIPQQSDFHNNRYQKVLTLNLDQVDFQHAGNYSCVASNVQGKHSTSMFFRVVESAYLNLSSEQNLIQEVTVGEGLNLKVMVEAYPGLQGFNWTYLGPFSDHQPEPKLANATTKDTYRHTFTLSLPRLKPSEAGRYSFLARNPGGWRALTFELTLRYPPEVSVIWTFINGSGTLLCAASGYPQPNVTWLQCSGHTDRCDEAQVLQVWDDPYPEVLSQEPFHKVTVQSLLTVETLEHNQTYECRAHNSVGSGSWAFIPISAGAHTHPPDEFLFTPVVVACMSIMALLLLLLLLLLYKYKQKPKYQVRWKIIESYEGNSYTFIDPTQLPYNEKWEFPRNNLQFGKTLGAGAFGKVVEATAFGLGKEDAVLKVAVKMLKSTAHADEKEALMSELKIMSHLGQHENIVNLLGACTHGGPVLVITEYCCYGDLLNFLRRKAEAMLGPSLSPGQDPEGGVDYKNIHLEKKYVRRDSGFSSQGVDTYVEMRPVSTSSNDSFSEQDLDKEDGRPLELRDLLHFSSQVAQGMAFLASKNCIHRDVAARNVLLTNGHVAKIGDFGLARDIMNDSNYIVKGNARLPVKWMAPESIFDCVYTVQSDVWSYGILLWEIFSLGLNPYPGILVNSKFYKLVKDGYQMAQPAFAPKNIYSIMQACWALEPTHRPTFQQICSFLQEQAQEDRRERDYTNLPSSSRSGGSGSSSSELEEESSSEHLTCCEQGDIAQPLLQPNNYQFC

[4] = Aqueous solubility of the compound; type: physicochemical
[5] = target: T3, Serine/threonine-protein kinase TBK1 (Homo sapiens, UniProt Q9UHD2); test: Inhibition of TBK-1
T3 sequence (Q9UHD2 whole entry): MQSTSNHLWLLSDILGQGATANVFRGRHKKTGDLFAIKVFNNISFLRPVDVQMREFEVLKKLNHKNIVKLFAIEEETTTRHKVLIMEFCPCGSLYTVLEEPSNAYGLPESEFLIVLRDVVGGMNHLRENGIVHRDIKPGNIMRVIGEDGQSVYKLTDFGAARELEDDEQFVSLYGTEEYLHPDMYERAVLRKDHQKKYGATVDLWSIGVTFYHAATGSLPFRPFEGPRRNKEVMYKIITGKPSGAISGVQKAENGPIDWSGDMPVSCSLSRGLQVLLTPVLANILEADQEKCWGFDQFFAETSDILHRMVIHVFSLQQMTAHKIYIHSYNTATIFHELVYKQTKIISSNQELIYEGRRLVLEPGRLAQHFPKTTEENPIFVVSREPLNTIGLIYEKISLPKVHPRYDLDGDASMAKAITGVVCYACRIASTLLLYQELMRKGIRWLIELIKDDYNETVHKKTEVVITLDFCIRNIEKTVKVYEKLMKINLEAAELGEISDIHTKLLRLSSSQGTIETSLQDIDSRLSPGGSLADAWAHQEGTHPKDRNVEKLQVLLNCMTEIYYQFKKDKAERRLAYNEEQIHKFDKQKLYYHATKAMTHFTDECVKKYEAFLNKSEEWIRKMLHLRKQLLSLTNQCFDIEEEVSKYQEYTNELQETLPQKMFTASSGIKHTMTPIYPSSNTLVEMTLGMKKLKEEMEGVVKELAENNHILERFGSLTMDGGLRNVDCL

[6] = target: Tyrosine-protein kinase BTK (Homo sapiens, UniProt Q06187); test: Inhibition of BTK
Sequence of Tyrosine-protein kinase BTK (Q06187 whole entry): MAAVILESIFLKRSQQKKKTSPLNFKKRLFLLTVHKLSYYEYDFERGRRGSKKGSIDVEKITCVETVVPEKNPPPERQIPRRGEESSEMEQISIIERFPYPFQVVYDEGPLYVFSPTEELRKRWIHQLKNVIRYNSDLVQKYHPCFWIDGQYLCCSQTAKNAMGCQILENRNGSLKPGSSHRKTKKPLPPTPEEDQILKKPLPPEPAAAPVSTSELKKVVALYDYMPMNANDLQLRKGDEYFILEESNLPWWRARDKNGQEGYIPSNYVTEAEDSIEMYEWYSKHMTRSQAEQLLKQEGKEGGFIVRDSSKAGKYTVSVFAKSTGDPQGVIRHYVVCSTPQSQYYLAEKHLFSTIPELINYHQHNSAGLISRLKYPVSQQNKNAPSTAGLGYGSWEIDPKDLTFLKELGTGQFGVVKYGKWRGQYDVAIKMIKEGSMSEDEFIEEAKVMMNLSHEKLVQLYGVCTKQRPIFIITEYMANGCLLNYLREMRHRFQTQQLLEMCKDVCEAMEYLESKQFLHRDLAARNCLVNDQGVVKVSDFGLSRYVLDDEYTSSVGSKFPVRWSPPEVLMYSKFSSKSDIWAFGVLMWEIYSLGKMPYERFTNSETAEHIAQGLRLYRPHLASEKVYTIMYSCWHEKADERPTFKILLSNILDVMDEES

[7] = Oral bioavailability in rat; type: ADME, organism-based; conditions: in vivo
serum albumin = serum albumin (Homo sapiens, UniProt P02768); test: Binding affinity to human serum albumin; type: ADME; conditions: read-out: PB
Sequence of serum albumin (P02768 whole entry): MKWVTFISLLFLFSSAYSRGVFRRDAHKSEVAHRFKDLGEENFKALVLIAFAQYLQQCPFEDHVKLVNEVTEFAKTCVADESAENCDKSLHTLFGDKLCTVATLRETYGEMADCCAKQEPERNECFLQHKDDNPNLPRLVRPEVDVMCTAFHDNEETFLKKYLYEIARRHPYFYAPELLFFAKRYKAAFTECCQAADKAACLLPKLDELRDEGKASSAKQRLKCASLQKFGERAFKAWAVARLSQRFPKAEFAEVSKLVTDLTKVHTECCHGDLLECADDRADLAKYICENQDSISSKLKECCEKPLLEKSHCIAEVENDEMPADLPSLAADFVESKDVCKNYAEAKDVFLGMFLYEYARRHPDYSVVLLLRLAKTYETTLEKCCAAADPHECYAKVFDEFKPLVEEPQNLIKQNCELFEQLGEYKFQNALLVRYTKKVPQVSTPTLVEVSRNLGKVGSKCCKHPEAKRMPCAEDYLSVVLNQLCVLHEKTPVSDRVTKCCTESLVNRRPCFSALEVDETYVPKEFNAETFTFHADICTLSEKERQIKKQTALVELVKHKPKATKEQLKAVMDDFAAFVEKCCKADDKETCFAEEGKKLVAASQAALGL

[8] = target: T4, Inhibitor of nuclear factor kappa-B kinase subunit epsilon (Homo sapiens, UniProt Q14164); test: Inhibition of IKK-epsilon
T4 sequence (Q14164 whole entry): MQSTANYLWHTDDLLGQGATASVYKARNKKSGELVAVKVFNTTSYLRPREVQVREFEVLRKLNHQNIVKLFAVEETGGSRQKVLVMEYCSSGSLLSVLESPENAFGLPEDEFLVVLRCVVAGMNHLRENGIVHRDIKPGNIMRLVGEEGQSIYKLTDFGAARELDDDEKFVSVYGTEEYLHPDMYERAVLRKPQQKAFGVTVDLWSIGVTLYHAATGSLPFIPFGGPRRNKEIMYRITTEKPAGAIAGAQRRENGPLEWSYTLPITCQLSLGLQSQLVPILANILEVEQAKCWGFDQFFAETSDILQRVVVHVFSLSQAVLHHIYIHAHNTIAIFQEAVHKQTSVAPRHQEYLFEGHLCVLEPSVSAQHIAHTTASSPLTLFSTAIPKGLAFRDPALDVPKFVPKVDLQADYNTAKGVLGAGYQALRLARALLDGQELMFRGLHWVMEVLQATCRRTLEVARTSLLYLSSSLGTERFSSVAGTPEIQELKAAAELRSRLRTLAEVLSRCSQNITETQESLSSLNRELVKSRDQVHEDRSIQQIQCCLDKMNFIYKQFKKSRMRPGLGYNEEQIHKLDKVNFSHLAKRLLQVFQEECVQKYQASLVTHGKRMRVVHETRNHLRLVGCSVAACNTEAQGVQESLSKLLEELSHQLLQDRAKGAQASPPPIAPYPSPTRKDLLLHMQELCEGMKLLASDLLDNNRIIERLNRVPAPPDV

| SMILES | IC50 [1] | IC50 [2] | further results |
| --- | --- | --- | --- |
| NC(=O)c1cc(Br)cc2c3c([nH]c12)CCCC3 | 2510 nM | – | – |
| O=C(O)c1cc(-c2ccccc2)cc2cc[nH]c12 | > 15800 nM | – | – |
| NC(=O)c1cc(-c2ccccc2)cc2cc[nH]c12 | 1580 nM | 10000 nM | – |
| N#Cc1cccc(-c2cc(C(N)=O)c3[nH]ccc3c2)c1 | 1580 nM | 10000 nM | – |
| NC(=O)c1cc(-c2ccccc2Cl)cc2cc[nH]c12 | 6310 nM | > 15800 nM | – |
| NC(=O)c1cc(-c2cccc(Cl)c2)cc2cc[nH]c12 | 794 nM | 5010 nM | – |
| NC(=O)c1cc(-c2cccc(CO)c2)cc2cc[nH]c12 | 2510 nM | 15800 nM | – |
| NC(=O)c1cc(-c2ccc(CO)cc2)cc2cc[nH]c12 | 1260 nM | 15800 nM | – |
| COc1ccncc1-c1cc(C(N)=O)c2[nH]ccc2c1 | 1580 nM | 12600 nM | – |
| NC(=O)c1cc(-c2cc3ccccc3o2)cc2cc[nH]c12 | 501 nM | 3980 nM | – |
| NC(=O)c1cc(-c2ccccc2)cc2c(C3CCNCC3)c[nH]c12 | 501 nM | 10000 nM | – |
| CN(C)C(=O)c1cc(-c2ccccc2)cc2cc[nH]c12 | > 15800 nM | – | – |
| NC(=O)c1cc(-c2cncnc2)cc2cc[nH]c12 | 5010 nM | 15800 nM | – |

Continued by falling IC50 [1], values first:

| IC50 [1] | IC50 [2] | SMILES | further results |
| --- | --- | --- | --- |
| 501 nM | 3980 nM | CS(=O)(=O)Nc1ccc(-c2cc(C(N)=O)c3[nH]ccc3c2)cc1 | – |
| 398 nM | 7940 nM | NC(=O)c1cc(-c2ccccc2)cc2c(C3CCN(S(=O)(=O)c4ccc(Cl)cc4)CC3)c[nH]c12 | – |
| 316 nM | 6310 nM | NC(=O)c1cc(-c2ccc(Cl)cc2)cc2cc[nH]c12 | – |
| 158 nM | 1580 nM | NC(=O)c1cc(-c2ccccc2)cc2c(C3CCCNC3)c[nH]c12 (centres undefined) | IC50 (PBMC): 631 nM; IC50 [3]: 1580 nM; solubility [4]: 136 µg/mL (≈ 426 µM); IC50 [5]: > 3160 nM; IC50 [6]: 1260 nM; bioavailability [7]: 22%; fraction unbound (serum albumin): 0.09; IC50 [8]: > 3160 nM |
| 25.1 nM | 2000 nM | CCS(=O)(=O)N1CCC(c2c[nH]c3c(C(N)=O)cc(-c4ccccc4)cc23)CC1 | – |
| 20 nM | 3160 nM | CC(C)S(=O)(=O)N1CCC(c2c[nH]c3c(C(N)=O)cc(-c4ccccc4)cc23)CC1 | – |
| 7.94 nM | – | CCc1ccc(-c2cc(C(N)=O)c(NC(N)=O)s2)cc1 | – |
